Experimental data taken from ChEMBL document CHEMBL1147862, “Studies on synthesis and pharmacological activities of 3,6-disubstituted-1,2,4-triazolo[3,4-b]-1,3,4-thiadiazoles and their dihydro analogues” (2007).

Key:
Format in all cases: functional
[1] = tested on: Mus musculus; assay: Analgesic activity in Swiss mouse assessed as increase in reaction time at 20 mg/kg, po after 90 mins by Eddy's hot plate technique
How it was run: (§1)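 Swiss mice of either sex, 25–35 g, placed one at a time on a hot plate held at 55 °C. End point is paw licking or jumping, whichever comes first, with a 15 s cut-off to avoid paw injury. Reaction time is recorded and reported as percent increase in reaction time.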

[2] = tested on: Pseudomonas aeruginosa; assay: Antibacterial activity against Pseudomonas aeruginosa at 30 ug/ml by agar plate diffusion technique; conditions: read-out: IZ
[3] = tested on: Bacillus subtilis; assay: Antibacterial activity against Bacillus subtilis at 10 ug/ml by agar plate diffusion technique; conditions: read-out: IZ
[4] = tested on: Escherichia coli; assay: Antibacterial activity against Escherichia coli at 30 ug/ml by agar plate diffusion technique; conditions: read-out: IZ
[5] = tested on: Rattus norvegicus; assay: Antiinflammatory activity in Wistar Albino rat assessed as inhibition of carrageenan-induced paw oedema at 20 mg/kg after 3 hrs relative to control
How it was run: (§2)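 Wistar albino rats, 150–200 g, six per group, dosed orally with a 20 mg/kg suspension; control gets 0.1 ml 1% gum acacia. After 30 min, 0.1 ml 1% carrageenan in saline is injected subplantar into the right hind paw. Paw volume is read by plethysmograph at 0–4 h. Inhibition = 100(1 − Vtest/Vcontrol) on mean volume increase.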

[6] = tested on: Pseudomonas aeruginosa; assay: Antibacterial activity against Pseudomonas aeruginosa at 10 ug/ml by agar plate diffusion technique; conditions: read-out: IZ
[7] = tested on: Mus musculus; assay: Analgesic activity in Swiss mouse assessed as increase in reaction time at 20 mg/kg, po after 60 mins by Eddy's hot plate technique; how it was run: as §1
[8] = tested on: Aspergillus niger; assay: Antifungal activity against Aspergillus niger at 20 ug/ml by paper disc method; conditions: read-out: IZ
[9] = tested on: Candida albicans; assay: Antifungal activity against Candida albicans at 20 ug/ml by paper disc method; conditions: read-out: IZ
[10] = tested on: Escherichia coli; assay: Antibacterial activity against Escherichia coli at 20 ug/ml by agar plate diffusion technique; conditions: read-out: IZ
[11] = tested on: Candida albicans; assay: Antifungal activity against Candida albicans at 30 ug/ml by paper disc method; conditions: read-out: IZ
[12] = tested on: Bacillus subtilis; assay: Antibacterial activity against Bacillus subtilis at 20 ug/ml by agar plate diffusion technique; conditions: read-out: IZ
[13] = tested on: Rattus norvegicus; assay: Antiinflammatory activity in Wistar Albino rat assessed as inhibition of carrageenan-induced paw oedema at 20 mg/kg after 4 hrs relative to control; how it was run: as §2
[14] = tested on: Staphylococcus aureus; assay: Antibacterial activity against Staphylococcus aureus at 30 ug/ml by agar plate diffusion technique; conditions: read-out: IZ
[15] = tested on: Staphylococcus aureus; assay: Antibacterial activity against Staphylococcus aureus at 20 ug/ml by agar plate diffusion technique; conditions: read-out: IZ
[16] = tested on: Aspergillus niger; assay: Antifungal activity against Aspergillus niger at 30 ug/ml by paper disc method; conditions: read-out: IZ
[17] = tested on: Rattus norvegicus; assay: Antiinflammatory activity in Wistar Albino rat assessed as inhibition of carrageenan-induced paw oedema at 20 mg/kg after 2 hrs relative to control; how it was run: as §2
[18] = tested on: Rattus norvegicus; assay: Antiinflammatory activity in Wistar Albino rat assessed as inhibition of carrageenan-induced paw oedema at 20 mg/kg after 1 hr relative to control; how it was run: as §2
[19] = tested on: Escherichia coli; assay: Antibacterial activity against Escherichia coli at 10 ug/ml by agar plate diffusion technique; conditions: read-out: IZ
[20] = tested on: Staphylococcus aureus; assay: Antibacterial activity against Staphylococcus aureus at 10 ug/ml by agar plate diffusion technique; conditions: read-out: IZ
[21] = tested on: Bacillus subtilis; assay: Antibacterial activity against Bacillus subtilis at 30 ug/ml by agar plate diffusion technique; conditions: read-out: IZ
[22] = tested on: Candida albicans; assay: Antifungal activity against Candida albicans at 10 ug/ml by paper disc method; conditions: read-out: IZ
[23] = tested on: Aspergillus niger; assay: Antifungal activity against Aspergillus niger at 10 ug/ml by paper disc method; conditions: read-out: IZ
[24] = tested on: Pseudomonas aeruginosa; assay: Antibacterial activity against Pseudomonas aeruginosa at 20 ug/ml by agar plate diffusion technique; conditions: read-out: IZ
[25] = tested on: Mus musculus; assay: Analgesic activity in Swiss mouse assessed as increase in reaction time at 20 mg/kg, po after 30 mins by Eddy's hot plate technique; how it was run: as §1

SMILES | Activity [1] [%] | zone of inhibition at 30 µg/mL [2] [mm] | zone of inhibition at 10 µg/mL [3] [mm] | zone of inhibition at 30 µg/mL [4] [mm] | inhibition in vivo at 20 mg/kg [5] [%] | zone of inhibition at 10 µg/mL [6] [mm] | Activity [7] [%] | zone of inhibition at 20 µg/mL [8] [mm] | zone of inhibition at 20 µg/mL [9] [mm] | zone of inhibition at 20 µg/mL [10] [mm] | zone of inhibition at 30 µg/mL [11] [mm] | zone of inhibition at 20 µg/mL [12] [mm] | inhibition in vivo at 20 mg/kg [13] [%] | zone of inhibition at 30 µg/mL [14] [mm] | zone of inhibition at 20 µg/mL [15] [mm] | zone of inhibition at 30 µg/mL [16] [mm] | inhibition in vivo at 20 mg/kg [17] [%] | inhibition in vivo at 20 mg/kg [18] [%] | zone of inhibition at 10 µg/mL [19] [mm] | zone of inhibition at 10 µg/mL [20] [mm] | further results
COc1ccc(Cc2nnc3sc(-c4ccnc(Cl)c4)nn23)cc1OC | 23.89 | 19.4 | 7.19 | 19.7 | 22.5 | 6.93 | 12.55 | 13 | 12.9 | 12.8 | 19.4 | 13.9 | 24.2 | 18.1 | 13.6 | 18.4 | 13.2 | 11.2 | 6.72 | 7.05 | zone of inhibition at 30 µg/mL [21]: 18.9 mm; zone of inhibition at 10 µg/mL [22]: 6.82 mm; zone of inhibition at 10 µg/mL [23]: 7.23 mm; zone of inhibition at 20 µg/mL [24]: 12.2 mm; Activity [25]: 6.24%
COc1ccc(Cc2nnc3n2NC(c2ccc[nH]2)S3)cc1OC (stereo not given) | 21.06 | 13.3 | 4.32 | 14.2 | 17.7 | 7.33 | 12.65 | 9.12 | 8.12 | 7.18 | 13.1 | 8.32 | 21.5 | 10.6 | 7.64 | 12.2 | 15.9 | 13.2 | 4.48 | 4.02 | zone of inhibition at 30 µg/mL [21]: 12 mm; zone of inhibition at 10 µg/mL [22]: 4.7 mm; zone of inhibition at 10 µg/mL [23]: 4.68 mm; zone of inhibition at 20 µg/mL [24]: 11.7 mm; Activity [25]: 7.6%
